This note sets out measurements from ChEMBL document CHEMBL4330099, “Lead generation and optimization of novel GPR119 agonists with a spirocyclic cyclohexane structure” (Bioorg Med Chem Lett, 2019).

≈ marks a conversion by molar mass, not a printed value.

Series [1] is described as follows: Solubility of the compound in FeSSIF. The series is classed as physicochemical.
Series [2] is described as follows: Solubility of the compound in Japanese pharmacopoeia first fluid at pH 1.2. The series is classed as physicochemical. The procedure, abridged: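 Solubility was measured in Japanese Pharmacopoeia 1st fluid for dissolution testing, adjusted to pH 1.2.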
The target in series [3] is T1, Glucose-dependent insulinotropic receptor (Homo sapiens) (UniProt Q8TDV5).
T1 sequence (whole entry): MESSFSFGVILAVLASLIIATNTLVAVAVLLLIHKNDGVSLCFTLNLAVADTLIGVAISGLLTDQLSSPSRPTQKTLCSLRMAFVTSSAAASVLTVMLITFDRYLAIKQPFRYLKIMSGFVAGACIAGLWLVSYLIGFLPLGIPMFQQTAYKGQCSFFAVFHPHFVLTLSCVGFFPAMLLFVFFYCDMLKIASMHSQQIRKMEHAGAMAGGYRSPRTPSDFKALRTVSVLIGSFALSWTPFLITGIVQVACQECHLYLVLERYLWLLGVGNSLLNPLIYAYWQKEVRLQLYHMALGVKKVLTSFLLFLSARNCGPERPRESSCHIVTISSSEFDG
In words: Intrinsic activity at human GPR119 expressed in HEK293 cells assessed as intracellular cAMP accumulation after 30 mins by HTRF assay relative to oleoylethanolamide. The series is classed as functional, cell-based. The procedure, abridged:
(§1)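 Anti-cAMP cryptate in lysis buffer was then added for 3 h at room temperature in the dark, and cAMP was read by HTRF. EC50 is the concentration giving 50% of the maximal OEA response; intrinsic activity is expressed as % of OEA (100%).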

The target of series [4] is T2, Glucose-dependent insulinotropic receptor (Homo sapiens, UniProt Q8TDV5).
T2 sequence (Q8TDV5 whole entry): T1 sequence (whole entry)
Briefly: Agonist activity at human GPR119 expressed in HEK293 cells assessed as intracellular cAMP accumulation after 30 mins by HTRF assay. Format: functional, cell-based. The procedure, abridged: as §1
For orientation: Changes in cAMP serve as a functional read-out for many G protein-coupled receptors.

The nature of series [5]: Metabolic stability in human liver microsomes assessed as parent compound remaining at 5 uM after 1 hr. The series is classed as ADME, Microsome. The following applies: read-out: Stability. The method in brief: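 Compound (5 μM) was incubated with human liver microsomes ([…]) for 1 h. Percent of compound remaining was reported.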
The nature of series [6]: Metabolic stability in rat liver microsomes assessed as parent compound remaining at 5 uM after 1 hr. The series is classed as ADME, Microsome. The following applies: read-out: Stability. The method in brief: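 Compound (5 μM) was incubated with rat liver microsomes ([…]) for 1 h. Percent of compound remaining was reported.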
A general note: Microsomes from liver hold many membrane-bound enzymes, among them those of drug oxidation.

Usually solubility stands for how much of the substance goes into solution per volume. Read a high solubility as a readily soluble substance. By EC50 is commonly meant the concentration at which the effect is half-maximal. Regarding `CC(C)c1c(Nc2ccc(S(C)(=O)=O)cc2F)ncnc1O[C@H]1CC[C@]2(CC1)COC(C)(C)C2`, the solubility in series [1] turned out to be 4.3 µM (≈ 2.11 µg/mL); in series [2] it was 0.7 µM (≈ 0.344 µg/mL). The Intrinsic activity in series [3] turned out to be 61%. The EC50 in series [4] came to 98 nM.

For `Cc1c(O[C@H]2CC[C@]3(CC2)COC(C)(C)C3)ncnc1N1CCc2cc(S(C)(=O)=O)ccc21`, the solubility was determined as 25.5 µM (≈ 12 µg/mL) in series [1] and 2.8 µM (≈ 1.32 µg/mL) in series [2]. For the same molecule, in series [3], the Intrinsic activity stood at 38%. For the same molecule, the EC50 in series [4] is > 1000 nM.

Take `Cc1c(Nc2ccc(C(=O)N(C)C)cc2F)ncnc1O[C@H]1CC[C@]2(CC1)COC(C)(C)C2`: the remaining at 1 h, 5 µM in series [5] was found to be 77%; in series [6] it was 44%. Further, the solubility in series [1] was 65.2 µM (≈ 29.8 µg/mL); in series [2], 128 µM (≈ 58.7 µg/mL). In addition, in series [3], the Intrinsic activity worked out at 101%. In addition, the EC50 in series [4] turned out to be 33 nM.

Take `Cc1c(O[C@H]2CC[C@]3(CC2)COC(C)(C)C3)ncnc1N(C)c1ccc(S(C)(=O)=O)cc1F`: the figures for the solubility in series [1] and in series [2] were 42.5 µM (≈ 20.3 µg/mL) and 13 µM (≈ 6.21 µg/mL), respectively. Further, the Intrinsic activity in series [3] was found to be 17%. In series [4], the EC50 was > 1000 nM.

In the case of `Cc1c(Nc2ccc(S(C)(=O)=O)cc2F)ncnc1N(C)[C@H]1CC[C@]2(CC1)COC(C)(C)C2`, the values for the remaining at 1 h, 5 µM in series [5] and in series [6] were 91% and 93%, respectively. Moreover, the solubility is 49.8 µM (≈ 23.7 µg/mL) in series [1] and > 475 µM in series [2]. For the same molecule, the Intrinsic activity in series [3] came to 128%. Besides, in series [4], the EC50 was 45 nM.

Consider `CC(O[C@H]1CC[C@]2(CC1)COC(C)(C)C2)c1nc(-c2ccc(S(C)(=O)=O)c(F)c2)no1` (some centres undefined), for which the Intrinsic activity in series [3] was 109%. The EC50 in series [4] was 89 nM.

As to `CC1(C)C[C@]2(CC[C@H](c3nc(COc4ccc(-n5cnnn5)cc4)cs3)CC2)CO1`, in series [3], the Intrinsic activity worked out at 79%. The EC50 in series [4] was 85 nM.

As to `CCc1c(Nc2ccc(S(C)(=O)=O)cc2F)ncnc1O[C@H]1CC[C@]2(CC1)COC(C)(C)C2`, the solubility in series [1] turned out to be 67.5 µM (≈ 32.2 µg/mL); in series [2], 4.6 µM (≈ 2.2 µg/mL). Moreover, in series [3], the Intrinsic activity is 82%. Further, the EC50 in series [4] stood at 42 nM.

Turning to `CN(c1ncnc2c1CCN2c1ccc(S(C)(=O)=O)cc1F)[C@H]1CC[C@]2(CC1)COC(C)(C)C2`, the figures for the remaining at 1 h, 5 µM in series [5] and in series [6] were 99% and 94%, respectively. The solubility in series [1] was 75.3 µM (≈ 36.8 µg/mL); in series [2], > 475 µM. In addition, the Intrinsic activity in series [3] came to 118%. Further, the EC50 in series [4] is 39 nM.

Take `CC1(C)C[C@]2(CC[C@H](Oc3ncnc4c3CCN4c3ccc(S(C)(=O)=O)cc3F)CC2)CO1`: the figures for the solubility in series [1] and in series [2] were 15.2 µM (≈ 7.23 µg/mL) and 18.9 µM (≈ 8.99 µg/mL), respectively. In addition, the Intrinsic activity in series [3] came out at 90%. For the same molecule, in series [4], the EC50 stood at 5 nM.

On to `Cc1c(Nc2ccc(S(C)(=O)=O)cc2F)ncnc1O[C@H]1CC[C@]2(CC1)COC(C)(C)C2`, for which the solubility in series [1] is 15.8 µM (≈ 7.32 µg/mL); in series [2], 5.3 µM (≈ 2.46 µg/mL). For the same molecule, the Intrinsic activity in series [3] came out at 91%. In addition, the EC50 in series [4] worked out at 13 nM.

For `CC1(C)C[C@]2(CC[C@H](Oc3cc(N4CCc5cc(S(C)(=O)=O)ccc54)ncn3)CC2)CO1`, the solubility in series [1] is 19.8 µM (≈ 9.06 µg/mL); in series [2], 7 µM (≈ 3.2 µg/mL). The Intrinsic activity in series [3] worked out at 87%. In addition, the EC50 in series [4] is 15 nM.

Regarding `Cc1c(Oc2ccc(S(C)(=O)=O)cc2F)ncnc1O[C@H]1CC[C@]2(CC1)COC(C)(C)C2`, the solubility in series [1] was 33.4 µM (≈ 15.5 µg/mL); in series [2], < 0.5 µM. The Intrinsic activity in series [3] amounted to 62%. For the same molecule, in series [4], the half-maximal effective concentration (EC50) was found to be 59 nM.

Consider `CN(c1cc(N2CCc3cc(S(C)(=O)=O)ccc32)ncn1)[C@H]1CC[C@]2(CC1)COC(C)(C)C2`, for which the remaining at 1 h, 5 µM is 89% in series [5] and 80% in series [6]. The solubility in series [1] worked out at 24.3 µM (≈ 11.4 µg/mL); in series [2], 418 µM (≈ 197 µg/mL). In addition, the Intrinsic activity in series [3] amounted to 108%. Further, the EC50 in series [4] is 16 nM.

As for `Cc1c(Nc2ccc(S(C)(=O)=O)cc2)ncnc1O[C@H]1CC[C@]2(CC1)COC(C)(C)C2`, the solubility is 8.6 µM (≈ 3.83 µg/mL) in series [1] and 4.4 µM (≈ 1.96 µg/mL) in series [2]. For the same molecule, in series [3], the Intrinsic activity turned out to be 92%. In series [4], the 50% effective concentration (EC50) was 139 nM.
